The source made the active and inactive calls.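 Rule for the calls: active = cell viability under 70% at any tested concentration, a measure not printed in our tables; inactive = the rest.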

In this test the test system is HEp-2 viability, ATP luminescence (CellTiter-Glo). Put plainly: HEp-2 viability by ATP luminescence – cell-based, CellTiter-Glo, synthesized compounds, set 7, cytotoxicity control for RSV inhibitor project, dose response (AID 504674). The gist of the method: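 assay system = HEp-2 cells | amount = 10,595 cells/well | medium = DMEM/F12 | compound dosing = 8-point twofold dilution series, 50 to 0.39 µM, 0.5% DMSO | incubation = 6 d compound exposure, 37 °C | measured by = ATP luminescence with CellTiter-Glo reagent | benchmarks = cell-only wells as reference | replication = each concentration tested in triplicate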
Turning to `COc1ccccc1NC(=O)[C@@H]1CCCN1S(=O)(=O)c1cccc2nonc12`, the CC50 is > 50 µM (inactive).

On to `Cc1ccc(Cn2c(=O)n(Cc3ccc(C(=O)N(C)C)cc3)c(=O)c3ccccc32)cc1`, for which the CC50 was 11 µM.

On to `O=C(NCc1ccc(Cl)cc1)C1CCN(S(=O)(=O)c2cccc3nonc23)CC1`, for which the CC50 is > 50 µM (inactive).

`COCCCNC(=O)c1ccc(Cn2c(=O)c3ccc(C)cc3n(Cc3ccc(C)cc3)c2=O)cc1`: the CC50 is > 50 µM (inactive).

Regarding `Cc1ccc(NC(=O)[C@@H]2CCCN2S(=O)(=O)c2cccc3nonc23)c(C)c1`, the CC50 is > 50 µM (inactive).

`Cc1ccc(Cl)cc1NC(=O)[C@@H]1CCCN1S(=O)(=O)c1cccc2cccnc12`: the half-maximal cytotoxic concentration (CC50) was 13 µM.

As for `COCCCNC(=O)c1ccc(Cn2c(=O)c3ccc(OC)cc3n(Cc3ccc(C)cc3)c2=O)cc1`, the CC50 was 11.7 µM.

For `COCCNC(=O)c1ccc(Cn2c(=O)c3ccccc3n(Cc3ccc(C)cc3)c2=O)cc1`, the CC50 was > 50 µM (inactive).

In the case of `Cc1ccc(Cn2c(=O)n(Cc3ccc(C(=O)N4CCCC4)cc3)c(=O)c3ccccc32)cc1`, the CC50 is 4.6 µM.

For `COCCCNC(=O)c1ccc(Cn2c(=O)c3ccc(C(F)(F)F)cc3n(Cc3ccc(C)cc3)c2=O)cc1`, the CC50 was > 50 µM (inactive).

Consider `O=C(NCc1cccc(Cl)c1)C1CCN(S(=O)(=O)c2cccc3nonc23)CC1`, for which the CC50 was > 50 µM (inactive).

With `Cc1ccc(Cn2c(=O)n(Cc3ccc(C(=O)N4CCOCC4)cc3)c(=O)c3ccccc32)cc1`, the 50% cytotoxic concentration (CC50) is 16.6 µM.

For the compound `Cc1ccc(CNC(=O)C2CCN(S(=O)(=O)c3cccc4nonc34)CC2)c(C)c1`, the CC50 is > 50 µM (inactive).

Regarding `Cc1ccc(Cn2c(=O)n(Cc3ccc(C(=O)N4CCCCC4)cc3)c(=O)c3ccccc32)cc1`, the CC50 was 5.12 µM.

Take `Cc1ccc(Cn2c(=O)n(Cc3ccc(C(=O)NC4CCCCC4)cc3)c(=O)c3ccccc32)cc1`: the CC50 was > 50 µM (inactive).

With `COc1ccc(C)c(NC(=O)[C@@H]2CCCN2S(=O)(=O)c2cccc3cccnc23)c1`, the CC50 is > 50 µM (inactive).

One may read the CC50 as the concentration giving 50% cytotoxicity.

The record behind these values is PubChem BioAssay AID504674 (Southern Research Specialized Biocontainment Screening …, 2011).
